Measured values from ChEMBL document CHEMBL3244321, “Nitramino acids. Synthesis and biological evaluation of 1-nitroproline, 1-nitropipecolic acid, and N-nitrosarcosine” (J Med Chem, 1977).
Active and inactive are the calls of the source. No cut-off for these calls is given here.

Tests used:
[1] = Acute toxicity in ip dosed Swiss-Webster mouse measured after 72 hrs; type: organism-based; details: in vivo
Escherichia coli = assay: Antibacterial activity against Escherichia coli ATCC 25922 assessed as inhibition of bacterial growth at up to 100 ug/ml after 16 hrs by spectrophotometer; type: functional, organism-based
Outline: (§1)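 Tested at 10, 25, 50 and 100 µg/mL in Mueller-Hinton broth at 37 °C with rotary shaking at 150 rpm. Incubation was 16 h for E. coli and 7 h for P. aeruginosa. Growth was read turbidimetrically at 600 nm.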

Pseudomonas aeruginosa = assay: Antibacterial activity against Pseudomonas aeruginosa ATCC 27853 assessed as inhibition of bacterial growth at up to 100 ug/ml after 7 hrs by spectrophotometer; type: functional, organism-based; outline: as §1
[2] = test system: Mycolicibacterium smegmatis; assay: Antibacterial activity against Mycobacterium smegmatis H607 assessed as inhibition of bacterial growth up to 100 ug/ml after 22 hrs by spectrophotometer; type: functional, organism-based
Outline: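 Sauton synthetic medium, with compound at 10, 25, 50 and 100 µg/mL. Incubated 22 h at 37 °C with rotary shaking at 150 rpm. Growth was measured turbidimetrically at 600 nm.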

Candida albicans [3] = assay: Antifungal activity against Candida albicans ATCC 11651 assessed as inhibition of fungal growth up to 100 ug/ml after 16 hrs by spectrophotometer; type: functional, organism-based
Outline: (§2)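 Yeast nitrogen base (pH 7.0), with compound at 10, 25, 50 and 100 µg/mL. Incubated 16 h at 37 °C with 150 rpm rotary shaking. Turbidity was read at 600 nm.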

Candida albicans [4] = assay: Antifungal activity against Candida albicans clinical isolate assessed as inhibition of fungal growth up to 100 ug/ml after 16 hrs by spectrophotometer; type: functional, organism-based; outline: as §2
Salmonella typhimurium [5] = assay: Mutagenicity in Salmonella typhimurium TA100 assessed as revertant colonies at 300 umol incubated under aerobic conditions in dark for 2 days by Ames test; type: toxicity, organism-based; details: salmonella enterica subsp. enterica serovar typhimurium, 48 h
Outline: (§3)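 Ames plate-incorporation assay. Overnight TA-100 nutrient-broth culture, about 10^7 cells per plate. Compound solutions were adjusted to pH 7 and filter-sterilized, then mixed in a histidine-biotin-limited agar overlay on minimal glucose agar, with or without S-9. S-9 was the 9000g supernatant of 25% liver homogenate in 0.15 M KCl from phenobarbital-treated male Sprague-Dawley rats. Plates were incubated aerobically at 37 °C in the dark for 2 days, or anaerobically (Gas-Pak) for 16-17 h and then aerobically for 48 h. Revertants were counted in triplicate and averaged. Matched vehicle/condition background was subtracted.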

Salmonella typhimurium [6] = assay: Mutagenicity in Salmonella typhimurium TA100 assessed as revertant colonies at 300 umol incubated under aerobic conditions in dark for 2 days by Ames test in presence of Sprague-Dawley rat liver S9 fraction; type: toxicity, organism-based; details: salmonella enterica subsp. enterica serovar typhimurium, s9, 48 h; outline: as §3
Salmonella typhimurium [7] = assay: Mutagenicity in Salmonella typhimurium TA100 assessed as revertant colonies at 300 umol incubated under anaerobic conditions for 16 to 17 hrs followed by 48 hrs under aerobic conditions by Ames test; type: toxicity, organism-based; details: salmonella enterica subsp. enterica serovar typhimurium; outline: as §3
Salmonella typhimurium [8] = assay: Mutagenicity in Salmonella typhimurium TA100 assessed as revertant colonies at 300 umol incubated under anaerobic conditions for 16 to 17 hrs followed by 48 hrs under aerobic conditions by Ames test in presence of Sprague-Dawley rat liver S9 fraction; type: toxicity, organism-based; details: salmonella enterica subsp. enterica serovar typhimurium; outline: as §3

Row | Compound | LD50 at 72 h [1] [µmol/kg] | inhibition (Escherichia coli) | inhibition (Pseudomonas aeruginosa) | inhibition [2] | inhibition (Candida albicans [3]) | inhibition (Candida albicans [4]) | Activity (Salmonella typhimurium [5]) | Activity (Salmonella typhimurium [6]) | Activity (Salmonella typhimurium [7]) | Activity (Salmonella typhimurium [8])
1 | O=C(O)C1CCCCN1[N+](=O)[O-] (racemic) | 2100 | inactive | inactive | inactive | inactive | inactive | Non-toxic | Non-toxic | Non-toxic | Non-toxic
2 | O=C(O)[C@H]1CCCN1[N+](=O)[O-] | 1390 | inactive | inactive | inactive | inactive | inactive |  |  |  | 
3 | O=C(O)[C@@H]1CCCN1[N+](=O)[O-] | 1170 | inactive | inactive | inactive | inactive | inactive | Non-toxic | Non-toxic | Non-toxic | Non-toxic
